Tests used:
[1] = Permeability from apical to basal side of MDCK2 cells expressing MDR1 assessed as fraction of mass extracted by methanol wash at 5 uM after 1 hr by LC-MS/MS analysis; format: ADME, cell-based, Canis lupus familiaris; conditions: dog, mdck-ii
Procedure, shortened: (§1)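 MDCKII-MDR1 cells on Transwell polycarbonate filters (50,000 cells cm−2), used day 6. 5 μM compound added to donor chamber (AB or BA). Donor and receiver sampled after 1 h at 37 °C with nutation. Cell-associated fraction taken by methanol extraction of monolayer after AB flux. Quantified by LC-MS/MS. ±SD.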

P-gp (MDR1, ABCB1) [2] = target: T1, P-gp (MDR1, ABCB1) (Homo sapiens, UniProt P08183); assay: Inhibition of MDR1 transfected in MDCK2 cells assessed as increase in calcein AM uptake at 5*10^-6 M incubated for 30 mins prior to calcein AM influx measured after 20 mins by fluorimetric analysis relative to LSN 335984; format: cell-based, MDCK-II; conditions: dog, MDCK2 cells transfected with MDR1, probe calcein AM
Procedure, shortened: (§2)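 MDCKII-MDR1 cells (passage 16-42) seeded 40,000 cells/well, used day 4. Washed with DPBS plus 10−2 M Hepes pH 7.4, then incubated 30 min at 37 °C with compound in this buffer with 4.3 mg mL−1 BSA. Compound solution then replaced with one also holding 0.5 μg mL−1 calcein AM, 20 min more.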

[3] = Permeability from apical to basal side of MDCK2 cells expressing MDR1 at 5 uM after 1 hr by LC-MS/MS analysis; format: ADME, cell-based, Canis lupus familiaris, MDCK-II; conditions: dog, MDCK-MDR1; read-out: permeability; procedure, shortened: as §1
P-gp (MDR1, ABCB1) [4] = target: T1, P-gp (MDR1, ABCB1); assay: Inhibition of MDR1 transfected in MDCK2 cells assessed as increase in calcein AM uptake at 2.5*10^-5 M incubated for 30 mins prior to calcein AM influx measured after 20 mins by fluorimetric analysis relative to LSN 335984; format: cell-based, MDCK-II; conditions: dog, MDCK2 cells transfected with MDR1, probe calcein AM; procedure, shortened: as §2
[5] = Permeability from apical to basal side of MDCK2 cells expressing MDR1 assessed as fraction of mass extracted by methanol wash at 5 uM after 1 hr by LC-MS/MS analysis in presence of LSN 335984; format: ADME, cell-based, Canis lupus familiaris; conditions: dog, mdck-ii; procedure, shortened: as §1
[6] = Permeability from basal to apical side of MDCK2 cells expressing MDR1 at 5 uM after 1 hr by LC-MS/MS analysis; format: ADME, cell-based, Canis lupus familiaris, MDCK-II; conditions: dog, MDCK-MDR1; read-out: permeability; procedure, shortened: as §1
[7] = Ratio of permeability from basal to apical side of MDCK2 cells expressing MDR1 in absence of LSN 335984 to permeability from basal to apical side of MDCK2 cells expressing MDR1 in presence of LSN 335984; format: ADME, cell-based, Canis lupus familiaris; conditions: dog, mdck-ii; procedure, shortened: as §1
[8] = target: T2, ATP-dependent translocase ABCB1 (Homo sapiens, UniProt P08183); assay: Inhibition of MDR1 transfected in MDCK2 cells assessed as increase in calcein AM uptake incubated for 30 mins prior to calcein AM influx measured after 20 mins by fluorimetric analysis; format: cell-based, MDCK-II
[9] = target: P-gp (ABCB1) ATPase activity (Homo sapiens, UniProt P08183); assay: Binding affinity to human His10-tagged P-gp expressed in BHK cells assessed as induction of ATPase activity measured as inorganic phosphate release by spectrophotometric analysis relative to control; format: cell-based; conditions: read-out: FC
[10] = Ratio of permeability from apical to basal side of MDCK2 cells expressing MDR1 assessed as fraction of mass extracted by methanol wash at 5 uM in presence of LSN 335984 to permeability from apical to basal side of MDCK2 cells expressing MDR1 assessed as fraction of mass extracted by methanol wash at 5 uM in absence of LSN 335984; format: ADME, cell-based, Canis lupus familiaris; conditions: dog, mdck-ii; procedure, shortened: as §1
[11] = n-Octanol-water partition coefficient, log P of the compound at pH 7.4 by shake flask method; format: physicochemical
[12] = target: T2, ATP-dependent translocase ABCB1; assay: Inhibition of MDR1 transfected in MDCK2 cells assessed as inhibition of [3H]vinblastine efflux incubated for 30 mins prior to [3H]vinblastine addition by scintillation counting; format: cell-based, MDCK-II
Procedure, shortened: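 Transwell MDCKII-MDR1 monolayers on day 6, rinsed 10 min in DPBSH at 37 °C. Conditioned with compound at 1 × 10−10 to 1 × 10−5 M in BSA/DPBSH. [3H]-vinblastine added to the basolateral side. Apical buffer replaced every 10 min, and apical [3H] counted by scintillation. IC50 calculated from the curve.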

[13] = target: T2, ATP-dependent translocase ABCB1; assay: Inhibition of human His10-tagged P-gp ATPase activity expressed in BHK cells assessed as verapamil-induced inorganic phosphate release incubated for 15 mins prior to verapamil addition by spectrophotometric analysis; format: cell-based
Procedure, shortened: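 P-gp-His10 stably expressed in BHK cells, Ni-chelate purified and mixed 1:1 with 10 mg/ml sheep brain phosphatidylethanolamine. Pre-incubated with compound 15 min at 20 °C. […] Released inorganic phosphate measured.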

T2 sequence (P08183 whole entry): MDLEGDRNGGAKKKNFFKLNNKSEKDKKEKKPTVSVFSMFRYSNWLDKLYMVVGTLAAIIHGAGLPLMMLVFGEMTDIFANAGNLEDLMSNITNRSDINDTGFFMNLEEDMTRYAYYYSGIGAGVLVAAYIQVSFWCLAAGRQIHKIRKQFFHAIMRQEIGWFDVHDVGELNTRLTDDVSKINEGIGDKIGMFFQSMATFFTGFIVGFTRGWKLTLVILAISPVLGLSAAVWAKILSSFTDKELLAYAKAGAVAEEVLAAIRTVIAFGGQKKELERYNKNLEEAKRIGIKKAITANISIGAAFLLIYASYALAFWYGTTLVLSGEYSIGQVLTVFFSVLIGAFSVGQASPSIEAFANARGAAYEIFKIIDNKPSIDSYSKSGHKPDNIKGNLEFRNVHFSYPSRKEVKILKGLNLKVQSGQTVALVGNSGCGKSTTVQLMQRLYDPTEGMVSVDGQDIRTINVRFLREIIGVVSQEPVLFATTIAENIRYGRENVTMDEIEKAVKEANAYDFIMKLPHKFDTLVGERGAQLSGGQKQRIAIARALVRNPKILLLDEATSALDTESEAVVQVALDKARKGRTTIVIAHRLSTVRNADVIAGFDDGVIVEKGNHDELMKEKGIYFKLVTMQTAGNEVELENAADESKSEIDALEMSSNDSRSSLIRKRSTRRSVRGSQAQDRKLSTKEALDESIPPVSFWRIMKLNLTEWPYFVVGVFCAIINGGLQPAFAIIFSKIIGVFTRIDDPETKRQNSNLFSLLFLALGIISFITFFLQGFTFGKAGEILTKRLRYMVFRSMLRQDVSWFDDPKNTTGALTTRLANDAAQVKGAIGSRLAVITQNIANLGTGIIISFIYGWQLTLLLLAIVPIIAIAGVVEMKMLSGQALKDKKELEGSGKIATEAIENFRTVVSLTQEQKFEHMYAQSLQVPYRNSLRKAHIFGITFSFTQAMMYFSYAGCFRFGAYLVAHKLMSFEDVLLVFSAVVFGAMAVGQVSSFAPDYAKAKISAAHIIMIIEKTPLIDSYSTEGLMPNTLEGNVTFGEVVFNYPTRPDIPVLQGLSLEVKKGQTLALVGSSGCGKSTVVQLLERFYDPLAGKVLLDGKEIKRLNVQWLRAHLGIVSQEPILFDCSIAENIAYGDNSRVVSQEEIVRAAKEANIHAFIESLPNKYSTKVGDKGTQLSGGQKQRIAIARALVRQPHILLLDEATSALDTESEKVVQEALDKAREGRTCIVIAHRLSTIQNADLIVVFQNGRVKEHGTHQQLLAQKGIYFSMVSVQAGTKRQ
Sequence of P-gp (ABCB1) ATPase activity (P08183 whole entry): as above
T1 sequence (P08183 whole entry): as above

Row | SMILES | permeability [1] | inhibition at 20 min, 5 µM (P-gp (MDR1, ABCB1) [2]) | Papp A→B at 1 h, 5 µM [3] | inhibition at 20 min, 25 µM (P-gp (MDR1, ABCB1) [4]) | permeability [5] | Papp B→A at 1 h, 5 µM [6] | Ratio [7] | IC50 [8] | fold induction [9] | Ratio [10] | logD [11] | IC50 [12] | IC50 [13]
1 | C[N+](C)=c1ccc2c(-c3ccc(C(=S)N4CCCCC4)s3)c3cc4c5c(c3sc-2c1)CCCN5CCC4.F[P-](F)(F)(F)(F)F | 31% | 0% | ≤ 0.1 ×10⁻⁶ cm/s | 41% | 64% | 8.3 ×10⁻⁶ cm/s | – | – | – | – | – | – | –
2 | C[N+](C)=c1ccc2c(-c3ccc(C(=O)N4CCCCC4)s3)c3cc4c5c(c3sc-2c1)CCCN5CCC4.F[P-](F)(F)(F)(F)F | 6.9% | 0% | ≤ 0.1 ×10⁻⁶ cm/s | 41% | 42% | 22 ×10⁻⁶ cm/s | 27 | 56 µM | 4.1 | 6.1 | 1.4 | – | –
3 | CN(C)c1ccc2c(-c3ccc(C(=O)N4CCCCC4)s3)c3ccc(=[N+](C)C)cc-3sc2c1 | – | – | – | – | – | – | – | – | – | – | 1.5 | – | –
4 | CCN(CC)C(=S)c1ccc(-c2c3ccc(=[N+](C)C)cc-3sc3cc4c(cc23)C(C)(C)CCN4C)s1.F[P-](F)(F)(F)(F)F | 52% | 0% | ≤ 0.1 ×10⁻⁶ cm/s | 64% | 64% | 6.9 ×10⁻⁶ cm/s | 69 | 8.8 µM | 4.3 | 1.2 | 2.7 | 8.7 µM | –
5 | CCN(CC)C(=O)c1ccc(-c2c3ccc(=[N+](C)C)cc-3sc3cc4c(cc23)C(C)(C)CCN4C)s1.F[P-](F)(F)(F)(F)F | 10% | 0% | ≤ 0.1 ×10⁻⁶ cm/s | 64% | 33% | 37 ×10⁻⁶ cm/s | 14 | 7.1 µM | 4.7 | 3.3 | 1.4 | 8 µM | –
6 | CCN(CC)C(=S)c1ccc(-c2c3ccc(=[N+](C)C)cc-3sc3c4c5c(cc23)CCCN5CCC4)s1.F[P-](F)(F)(F)(F)F | 25% | 0% | ≤ 0.1 ×10⁻⁶ cm/s | 41% | 45% | 6.5 ×10⁻⁶ cm/s | 24 | 9.6 µM | 4.6 | 1.8 | 1.7 | – | –
7 | CN1CCC(C)(C)c2cc3c(-c4ccc(C(=S)N5CCCCC5)s4)c4ccc(=[N+](C)C)cc-4sc3cc21.F[P-](F)(F)(F)(F)F | 34% | 0% | ≤ 0.1 ×10⁻⁶ cm/s | 64% | 62% | 3.4 ×10⁻⁶ cm/s | 170 | 9.3 µM | < 2 | 1.8 | 2.6 | 8.9 µM | 1.7 µM
8 | CCN(CC)C(=O)c1ccc(-c2c3ccc(=[N+](C)C)cc-3sc3c4c5c(cc23)CCCN5CCC4)s1.F[P-](F)(F)(F)(F)F | 5.8% | 0% | ≤ 0.1 ×10⁻⁶ cm/s | 41% | 28% | 21 ×10⁻⁶ cm/s | 12 | 10 µM | 5.6 | 4.8 | 1.9 | – | –
9 | CCN(CC)C(=O)c1ccc(-c2c3ccc(=[N+](C)C)cc-3sc3cc(N(C)C)ccc23)s1 | – | – | – | – | – | – | – | – | – | – | 1.2 | – | –
10 | CN1CCC(C)(C)c2cc3c(-c4ccc(C(=O)N5CCCCC5)s4)c4ccc(=[N+](C)C)cc-4sc3cc21.F[P-](F)(F)(F)(F)F | 8.6% | 0% | ≤ 0.1 ×10⁻⁶ cm/s | 64% | 45% | 23 ×10⁻⁶ cm/s | 31 | 13 µM | < 2 | 5.2 | 1.7 | 5.6 µM | 1.1 µM
11 | CCN(CC)C(=S)c1ccc(-c2c3ccc(=[N+](C)C)cc-3sc3cc(N(C)C)ccc23)s1.F[P-](F)(F)(F)(F)F | 11% | 0% | ≤ 0.1 ×10⁻⁶ cm/s | 3% | 56% | 21 ×10⁻⁶ cm/s | 41 | 14 µM | 12.1 | 5.1 | 1.2 | – | –
